Data on two compounds can be found in ChEMBL document CHEMBL3861962 (Eur J Med Chem, 2016).

A short description of data set [1]: Drug metabolism in human liver microsomes assessed as formation of OH-substituted O-demethyl-4-(1,1,1,2,3,3,3-Heptafluoropropan-2-yl)-N-(6-(2-hydroxyethoxy)-5-(2-methoxyphenoxy)-2,2'-bipyrimidin-4-yl)benzenesulfonamide at 5 uM in presence of NADPH after 30 mins by LC-MS/MS analysis. The format is ADME. The note with it: 0.5 h. The procedure, abridged: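 Pooled human liver microsomes in 100 mM potassium phosphate, pH 7.4, with test compound at 5 μM final. Reaction started with 1 mM NADPH (final) and run at 37 °C in a shaking water bath for 0, 15 and 30 min. Stopped with an equal volume of ice-cold acetonitrile containing 0.6 μM labetalol as internal standard. Protein was spun out and the supernatant analysed by LC-MS/MS. Blank had no compound.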

Data set [2] addresses T1, Endothelin-1 receptor (Homo sapiens) (UniProt P25101).
T1 sequence (whole entry): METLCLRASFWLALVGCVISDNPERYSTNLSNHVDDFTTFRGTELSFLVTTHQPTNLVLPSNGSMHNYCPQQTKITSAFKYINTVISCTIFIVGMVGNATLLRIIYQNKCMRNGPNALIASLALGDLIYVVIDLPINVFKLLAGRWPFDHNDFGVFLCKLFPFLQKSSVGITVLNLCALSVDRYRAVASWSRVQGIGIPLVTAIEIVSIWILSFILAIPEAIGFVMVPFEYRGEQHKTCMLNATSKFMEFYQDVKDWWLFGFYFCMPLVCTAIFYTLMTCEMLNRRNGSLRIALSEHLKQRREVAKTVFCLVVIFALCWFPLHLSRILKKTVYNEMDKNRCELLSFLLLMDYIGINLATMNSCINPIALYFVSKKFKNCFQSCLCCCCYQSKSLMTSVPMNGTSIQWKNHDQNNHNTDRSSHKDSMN
The data set can be described thus: Agonist activity at ETA receptor in human SKNMC cells assessed as induction of Ca2+ mobilization at 1 nM by fluorimetric method relative to control. To be noted: SK-N-MC. The format is functional, cell-based. The procedure, abridged: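 ETA functional assay run by Cerep in human neuroblastoma SK-N-MC cells at 22 °C with fluorimetric read-out. Test solutions were 1, 10, 100 and 1000 nM. Agonist response is given as % of the control response to 100 nM endothelin-1. For antagonist mode, inhibition is given as % of the control endothelin-1 agonist response, with BQ-123 as reference antagonist.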
A general note: A change in cytosolic calcium serves as a functional read-out for many receptors and channels.

Data set [3] has as its target T2, Cytochrome P450 3A4 (Homo sapiens, UniProt P08684). Kind of data set: Drug metabolism assessed as human recombinant CYP3A4-mediated formation of N-(6-(2-hydroxyethoxy)-5-(2-hydroxyphenoxy)-2,2'-bipyrimidin-4-yl)-4-(perfluoropropan-2-yl)benzenesulfonamide at 5 uM in presence of NADPH after 30 mins by LC-MS/MS analysis. The format is ADME. The note with it: recombinant enzyme, 0.5 h. The procedure, abridged: (§1)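 Substrate at 5 μM final in 100 mM potassium phosphate, pH 7.4, incubated with human liver microsomes or baculovirus-expressed recombinant CYP3A4, 2D6 or 2C9. Reaction started with 1 mM NADPH and run 0, 15 and 30 min at 37 °C. Stopped with ice-cold acetonitrile containing labetalol internal standard, then centrifuged. Supernatant analysed by LC-MS/MS on a C18 column at 40 °C. Blank was enzyme without substrate.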

Data set [4] can be described thus: Drug metabolism in human liver microsomes assessed as formation of N-(6-(2-hydroxyethoxy)-5-(2-hydroxyphenoxy)-2,2'-bipyrimidin-4-yl)-4-(perfluoropropan-2-yl)benzenesulfonamide at 5 uM in presence of NADPH after 30 mins by LC-MS/MS analysis. To be noted: 0.5 h. The format is ADME. The procedure, abridged:
as §1
For orientation: Microsomes from liver hold many membrane-bound enzymes, among them those of drug oxidation.

Data set [5] deals with T2, Cytochrome P450 3A4. The data set can be described thus: Drug metabolism assessed as human recombinant CYP3A4-mediated metabolite formation by measuring parent compound remaining at 5 uM in presence of NADPH after 30 mins by LC-MS/MS analysis. The format is ADME. To be noted: recombinant enzyme, 0.5 h. The method, boiled down:
as §1

In data set [6] the target is T2, Cytochrome P450 3A4. Kind of data set: Drug metabolism assessed as human recombinant CYP3A4-mediated formation of OH-substituted O-demethyl-4-(1,1,1,2,3,3,3-Heptafluoropropan-2-yl)-N-(6-(2-hydroxyethoxy)-5-(2-methoxyphenoxy)-2,2'-bipyrimidin-4-yl)benzenesulfonamide at 5 uM in presence of NADPH after 30 mins by LC-MS/MS analysis. The format is ADME. To be noted: recombinant enzyme, 0.5 h. The procedure, abridged:
as §1

The target in data set [7] is T3, Endothelin receptor type B (Homo sapiens) (UniProt P24530).
T3 sequence (whole entry): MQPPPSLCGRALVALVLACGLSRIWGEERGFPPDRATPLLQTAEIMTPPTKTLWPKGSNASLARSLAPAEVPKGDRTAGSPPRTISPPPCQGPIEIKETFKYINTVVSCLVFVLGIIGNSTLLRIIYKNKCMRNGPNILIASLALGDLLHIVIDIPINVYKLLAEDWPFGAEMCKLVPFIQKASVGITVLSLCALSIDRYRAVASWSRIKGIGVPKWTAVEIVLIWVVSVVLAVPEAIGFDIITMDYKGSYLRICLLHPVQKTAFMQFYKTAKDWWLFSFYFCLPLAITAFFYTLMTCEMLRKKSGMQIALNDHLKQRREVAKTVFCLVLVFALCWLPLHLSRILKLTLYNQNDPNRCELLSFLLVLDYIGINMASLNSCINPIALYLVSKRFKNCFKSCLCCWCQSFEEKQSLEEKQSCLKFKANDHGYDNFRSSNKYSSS
The data set can be described thus: Antagonist activity at human recombinant ETB expressed in CHOK1 cells assessed as inhibition of endothelin-1-mediated Ca2+ mobilization at 100 nM by fluorimetric method relative to control. The format is functional, cell-based. The note with it: CHO-K1. The procedure, abridged: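 ETB functional assay run by Cerep in human recombinant CHO-k1 cells at 22 °C with fluorimetric read-out. Test solutions were 1, 10, 100 and 1000 nM. Agonist response is given as % of the control response to 100 nM endothelin-1. For antagonist mode, inhibition is given as % of the control endothelin-1 agonist response, with BQ-788 as reference antagonist.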

Data set [8] can be described thus: Drug metabolism in human liver microsomes assessed as formation of 4-(1,1,1,3,3,3-hexafluoro-2-methoxypropan-2-yl)-N-(6-(2-hydroxyethoxy)-5-(2-hydroxyphenoxy)-2,2'-bipyrimidin-4-yl)benzenesulfonamide at 5 uM in presence of NADPH after 30 mins by LC-MS/MS analysis. The format is ADME. The note with it: 0.5 h. The method, boiled down:
as §1

In data set [9] the target is T2, Cytochrome P450 3A4. Kind of data set: Drug metabolism assessed as human recombinant CYP3A4-mediated formation of 4-(1,1,1,3,3,3-hexafluoro-2-methoxypropan-2-yl)-N-(6-(2-hydroxyethoxy)-5-(2-hydroxyphenoxy)-2,2'-bipyrimidin-4-yl)benzenesulfonamide at 5 uM in presence of NADPH after 30 mins by LC-MS/MS analysis. The format is ADME. To be noted: recombinant enzyme, 0.5 h. The method, boiled down:
as §1

Data set [10] concerns the target T2, Cytochrome P450 3A4. Kind of data set: Drug metabolism assessed as human recombinant CYP3A4-mediated formation of 4-(1,1,1,3,3,3-hexafluoro-2-hydroxypropan-2-yl)-N-(6-(2-hydroxyethoxy)-5-(2-methoxyphenoxy)-2,2'-bipyrimidin-4-yl)benzenesulfonamide at 5 uM in presence of NADPH after 30 mins by LC-MS/MS analysis. The format is ADME. To be noted: recombinant enzyme, 0.5 h. The procedure, abridged:
as §1

Data set [11] can be described thus: Drug metabolism in human liver microsomes assessed as formation of 4-(1,1,1,3,3,3-hexafluoro-2-hydroxypropan-2-yl)-N-(6-(2-hydroxyethoxy)-5-(2-methoxyphenoxy)-2,2'-bipyrimidin-4-yl)benzenesulfonamide at 5 uM in presence of NADPH after 30 mins by LC-MS/MS analysis. The format is ADME. To be noted: 0.5 h. The method, boiled down:
as §1

SMILES strings stand for the structures.

T2 sequence (P08684 whole entry): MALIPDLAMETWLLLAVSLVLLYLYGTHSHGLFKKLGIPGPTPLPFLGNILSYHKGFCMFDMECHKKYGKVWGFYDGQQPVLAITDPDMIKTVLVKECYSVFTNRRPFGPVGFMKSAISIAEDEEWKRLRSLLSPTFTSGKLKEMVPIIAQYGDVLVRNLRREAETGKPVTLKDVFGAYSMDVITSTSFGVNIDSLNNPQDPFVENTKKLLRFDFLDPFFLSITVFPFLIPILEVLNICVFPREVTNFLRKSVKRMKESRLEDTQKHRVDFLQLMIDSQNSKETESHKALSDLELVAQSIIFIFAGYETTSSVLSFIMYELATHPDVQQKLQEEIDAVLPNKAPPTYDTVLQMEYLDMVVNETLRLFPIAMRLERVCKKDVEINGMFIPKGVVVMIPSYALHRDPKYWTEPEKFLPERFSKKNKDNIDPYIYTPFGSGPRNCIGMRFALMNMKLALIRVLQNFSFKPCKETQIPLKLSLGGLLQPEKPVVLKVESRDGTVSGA

Usually inhibition stands for the relative decrease from the control value, in per cent. Turning to `COc1ccccc1Oc1c(NS(=O)(=O)c2ccc(C(F)(C(F)(F)F)C(F)(F)F)cc2)nc(-c2ncccn2)nc1OCCO`, the Drug metabolism result (in [1]; on Cytochrome P450 3A4 [3]; in data set [4]; at Cytochrome P450 3A4 [6]) was “Metabolite_Detected” throughout. Also, in data set [2], the Activity came out at 0%. For the same compound, the Stability at Cytochrome P450 3A4 [5] is listed as 16.3%. For the same compound, in data set [7], the inhibition was found to be 8%.
Turning to `COc1ccccc1Oc1c(NS(=O)(=O)c2ccc(C(OC)(C(F)(F)F)C(F)(F)F)cc2)nc(-c2ncccn2)nc1OCCO`, the Drug metabolism entry (in data set [8]; at Cytochrome P450 3A4 [9]; at Cytochrome P450 3A4 [10]; in data set [11]) was “Metabolite_Detected” in each case. In addition, in data set [2], the Activity stood at 0%. The Stability on Cytochrome P450 3A4 [5] was found to be 19.2%. In addition, the inhibition in data set [7] worked out at 11%.
